Test results: ChEMBL document CHEMBL3286094, “Synthesis and biological evaluation of novel bisbenzimidazoles as Escherichia coli topoisomerase IA inhibitors and potential antibacterial agents” (J Med Chem, 2014)
Values after ≈ are worked out from the molar mass of the structure shown.

How the values were obtained:
Escherichia coli [1] = test: Bactericidal activity against ampicillin/chloramphenicol/ciprofloxacin/gentamicin/tetracycline-resistant Escherichia coli 401 by agar plating method; format: functional
Escherichia coli [2] = test: Antibacterial activity against chloramphenicol/ampicillin/kanamycin/trimethoprim/ciprofloxacin/nalidixic acid-resistant Escherichia coli 132 assessed as growth inhibition after 18 to 24 hrs by broth microdilution method; format: functional
Escherichia coli [3] = test: Bactericidal activity against chloramphenicol/ampicillin/kanamycin/trimethoprim/ciprofloxacin/nalidixic acid-resistant Escherichia coli 151 by agar plating method; format: functional
Escherichia coli [4] = test: Antibacterial activity against Escherichia coli DH5[alpha] assessed as growth inhibition after 18 to 24 hrs by broth microdilution method; format: functional
Escherichia coli [5] = test: Antibacterial activity against multidrug-resistant Escherichia coli IS 54 isolated from water source assessed as growth inhibition after 18 to 24 hrs by broth microdilution method; details: IS 54, Water
Escherichia coli [6] = test: Bactericidal activity against Escherichia coli ATCC 25922 by agar plating method; format: functional
Escherichia coli [7] = test: Bactericidal activity against ampicillin/tetracycline/piperacillin-resistant Escherichia coli WB31 isolated from water source by agar plating method
Escherichia coli [8] = test: Antibacterial activity against multidrug-resistant Escherichia coli IP9 isolated from water source assessed as growth inhibition after 18 to 24 hrs by broth microdilution method
Escherichia coli [9] = test: Antibacterial activity against cefazolinl/ampicillin/piperacillin/cefuroxime/cefepime/cefotaxime/tetracycline/trimethoprim-resistant Escherichia coli KK16 isolated from water source assessed as growth inhibition after 18 to 24 hrs by broth microdilution method
Escherichia coli [10] = test: Bactericidal activity against ampicillin/tetracycline-resistant Escherichia coli IP18 isolated from water source by agar plating method
Escherichia coli [11] = test: Antibacterial activity against ampicillin/chloramphenicol/ciprofloxacin/gentamicin/tetracycline-resistant Escherichia coli 401 assessed as growth inhibition after 18 to 24 hrs by broth microdilution method; format: functional
Escherichia coli [12] = test: Antibacterial activity against ampicillin/trimethoprim/piperacillin-resistant Escherichia coli MKNJ isolated from water source assessed as growth inhibition after 18 to 24 hrs by broth microdilution method
Escherichia coli [13] = test: Antibacterial activity against Escherichia coli ATCC 25922 assessed as growth inhibition after 18 to 24 hrs by broth microdilution method; format: functional
Escherichia coli [14] = test: Antibacterial activity against ampicillin/ciprofloxacin/gentamicin/tetracycline-resistant Escherichia coli 555 assessed as growth inhibition after 18 to 24 hrs by broth microdilution method; format: functional
Escherichia coli [15] = test: Bactericidal activity against ampicillin/kanamycin/trimethoprim/tetracyclin/ciprofloxacin/nalidixic acid-resistant Escherichia coli 81 by agar plating method; format: functional
Escherichia coli [16] = test: Bactericidal activity against tetracycline/trimethoprim-resistant Escherichia coli IST isolated from water source by agar plating method
Escherichia coli [17] = test: Bactericidal activity against ampicillin/ciprofloxacin/gentamicin/tetracycline-resistant Escherichia coli 555 by agar plating method; format: functional
Escherichia coli [18] = test: Antibacterial activity against ampicillin/chloramphenicol/tetracycline/trimethoprim/ciprofloxacin-resistant Escherichia coli KK45 isolated from water source assessed as growth inhibition after 18 to 24 hrs by broth microdilution method
Escherichia coli [19] = test: Bactericidal activity against multidrug-resistant Escherichia coli IS 54 isolated from water source by agar plating method; details: IS 54, Water
Escherichia coli [20] = test: Bactericidal activity against ampicillin/trimethoprim/cefazolinl/piperacillin/cefuroxime/cefoxitine/cefepime/cefotaxime-resistant Escherichia coli KP21 isolated from water source by agar plating method
Escherichia coli [21] = test: Bactericidal activity against cefazolinl/ampicillin/piperacillin/cefuroxime/cefepime/cefotaxime/tetracycline/ciprofloxacin-resistant Escherichia coli NG3 isolated from water source by agar plating method
Escherichia coli [22] = test: Bactericidal activity against chloramphenicol/ampicillin/kanamycin/trimethoprim/ciprofloxacin/nalidixic acid-resistant Escherichia coli 132 by agar plating method; format: functional
Escherichia coli [23] = test: Antibacterial activity against ampicillin/trimethoprim/nalidixic acid-resistant Escherichia coli 118 assessed as growth inhibition after 18 to 24 hrs by broth microdilution method; format: functional
Escherichia coli [24] = test: Bactericidal activity against ampicillin/tetracycline/gentamicin-resistant Escherichia coli 451 by agar plating method; format: functional
Escherichia coli [25] = test: Bactericidal activity against chloramphenicol/ampicillin/trimethoprim/ciprofloxacin/nalidixic acid-resistant Escherichia coli 59 by agar plating method; format: functional
Escherichia coli [26] = test: Antibacterial activity against chloramphenicol/ampicillin/trimethoprim/ciprofloxacin/nalidixic acid-resistant Escherichia coli 59 assessed as growth inhibition after 18 to 24 hrs by broth microdilution method; format: functional
Escherichia coli [27] = test: Antibacterial activity against cefazolinl/ampicillin/piperacillin/cefuroxime/cefepime/cefotaxime/tetracycline/ciprofloxacin-resistant Escherichia coli NG3 isolated from water source assessed as growth inhibition after 18 to 24 hrs by broth microdilution method
Escherichia coli [28] = test: Bactericidal activity against chloroamphenicol/ampicillin/kanamycin/trimethoprim/ciprofloxacin/nalidixic acid-resistant Escherichia coli 85 by agar plating method; format: functional
Escherichia coli [29] = test: Bactericidal activity against ampicillin/trimethoprim/piperacillin-resistant Escherichia coli MKNJ isolated from water source by agar plating method
Escherichia coli [30] = test: Antibacterial activity against ciprofloxacin-resistant Escherichia coli 72 assessed as growth inhibition after 18 to 24 hrs by broth microdilution method; format: functional
Escherichia coli [31] = test: Antibacterial activity against ampicillin/trimethoprim/cefazolinl/piperacillin/cefuroxime/cefoxitine/cefepime/cefotaxime-resistant Escherichia coli KP21 isolated from water source assessed as growth inhibition after 18 to 24 hrs by broth microdilution method
Escherichia coli [32] = test: Antibacterial activity against ampicillin/tetracycline/gentamicin-resistant Escherichia coli 451 assessed as growth inhibition after 18 to 24 hrs by broth microdilution method; format: functional
[33] = Inhibition of Escherichia coli DNA topoisomerase-1A using supercoiled pHOT1 plasmid DNA as substrate assessed as inhibition of DNA relaxation after 30 mins by agarose gel electrophoresis
Procedure, shortened: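 Supercoiled plasmid DNA incubated with E. coli Topo IA in the presence of compound at […]. Relaxation products were resolved by electrophoresis on 1% agarose gel.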

Escherichia coli [34] = test: Antibacterial activity against chloroamphenicol/ampicillin/kanamycin/trimethoprim/ciprofloxacin/nalidixic acid-resistant Escherichia coli 85 assessed as growth inhibition after 18 to 24 hrs by broth microdilution method; format: functional
Escherichia coli [35] = test: Bactericidal activity against Escherichia coli DH5[alpha] by agar plating method; format: functional

COc1ccc(-c2nc3ccc(-c4nc5ccc(N6CCN(c7ncccn7)CC6)cc5[nH]4)cc3[nH]2)cc1OC
MBC (Escherichia coli [1]): 32 mg/L (≈ 60.1 µM)
MIC50 (Escherichia coli [2]): 64 mg/L (≈ 120 µM)
MIC90 (Escherichia coli [2]): 122 mg/L (≈ 229 µM)
MBC (Escherichia coli [3]): 32 mg/L (≈ 60.1 µM)
MIC50 (Escherichia coli [4]): 2 mg/L (≈ 3.76 µM)
MIC90 (Escherichia coli [4]): 3.6 mg/L (≈ 6.76 µM)
MIC50 (Escherichia coli [5]): 32 mg/L (≈ 60.1 µM)
MIC90 (Escherichia coli [5]): 61.6 mg/L (≈ 116 µM)
MBC (Escherichia coli [6]): 64 mg/L (≈ 120 µM)
MBC (Escherichia coli [7]): 32 mg/L (≈ 60.1 µM)
MIC50 (Escherichia coli [8]): 128 mg/L (≈ 240 µM)
MIC50 (Escherichia coli [9]): 16 mg/L (≈ 30 µM)
MIC90 (Escherichia coli [9]): 30.4 mg/L (≈ 57.1 µM)
MBC (Escherichia coli [10]): 32 mg/L (≈ 60.1 µM)
MIC50 (Escherichia coli [11]): 16 mg/L (≈ 30 µM)
MIC90 (Escherichia coli [11]): 29 mg/L (≈ 54.4 µM)
MIC50 (Escherichia coli [12]): 32 mg/L (≈ 60.1 µM)
MIC90 (Escherichia coli [12]): 61.4 mg/L (≈ 115 µM)
MIC50 (Escherichia coli [13]): 32 mg/L (≈ 60.1 µM)
MIC90 (Escherichia coli [13]): 49 mg/L (≈ 92 µM)
MIC50 (Escherichia coli [14]): 32 mg/L (≈ 60.1 µM)
MIC90 (Escherichia coli [14]): 59.4 mg/L (≈ 112 µM)
MBC (Escherichia coli [15]): 32 mg/L (≈ 60.1 µM)
MBC (Escherichia coli [16]): 32 mg/L (≈ 60.1 µM)
MBC (Escherichia coli [17]): 64 mg/L (≈ 120 µM)
MIC50 (Escherichia coli [18]): 16 mg/L (≈ 30 µM)
MIC90 (Escherichia coli [18]): 30.2 mg/L (≈ 56.7 µM)
MBC (Escherichia coli [19]): 64 mg/L (≈ 120 µM)
MBC (Escherichia coli [20]): 64 mg/L (≈ 120 µM)
MBC (Escherichia coli [21]): 32 mg/L (≈ 60.1 µM)
MBC (Escherichia coli [22]): 128 mg/L (≈ 240 µM)
MIC50 (Escherichia coli [23]): 4 mg/L (≈ 7.51 µM)
MIC90 (Escherichia coli [23]): 7.4 mg/L (≈ 13.9 µM)
MBC (Escherichia coli [24]): 32 mg/L (≈ 60.1 µM)
MBC (Escherichia coli [25]): 32 mg/L (≈ 60.1 µM)
MIC50 (Escherichia coli [26]): 16 mg/L (≈ 30 µM)
MIC90 (Escherichia coli [26]): 30.2 mg/L (≈ 56.7 µM)
MIC50 (Escherichia coli [27]): 16 mg/L (≈ 30 µM)
MIC90 (Escherichia coli [27]): 30.6 mg/L (≈ 57.5 µM)
MBC (Escherichia coli [28]): 64 mg/L (≈ 120 µM)
MBC (Escherichia coli [29]): 64 mg/L (≈ 120 µM)
MIC50 (Escherichia coli [30]): 16 mg/L (≈ 30 µM)
MIC90 (Escherichia coli [30]): 30.1 mg/L (≈ 56.5 µM)
MIC50 (Escherichia coli [31]): 32 mg/L (≈ 60.1 µM)
MIC90 (Escherichia coli [31]): 60.5 mg/L (≈ 114 µM)
MIC50 (Escherichia coli [32]): 16 mg/L (≈ 30 µM)
MIC90 (Escherichia coli [32]): 28.8 mg/L (≈ 54.1 µM)
IC50 [33]: 6.2 µM
MIC50 (Escherichia coli [34]): 32 mg/L (≈ 60.1 µM)
MIC90 (Escherichia coli [34]): 55.8 mg/L (≈ 105 µM)
MBC (Escherichia coli [35]): 4 mg/L (≈ 7.51 µM)

CCCN1CCN(c2ccc3nc(-c4ccc5nc(-c6ccc(OCC)cc6)[nH]c5c4)[nH]c3c2)CC1
MBC (Escherichia coli [1]): 2 mg/L (≈ 4.16 µM)
MIC50 (Escherichia coli [2]): 2 mg/L (≈ 4.16 µM)
MIC90 (Escherichia coli [2]): 3.5 mg/L (≈ 7.28 µM)
MBC (Escherichia coli [3]): 2 mg/L (≈ 4.16 µM)
MIC50 (Escherichia coli [4]): 0.2 mg/L (≈ 0.416 µM)
MIC90 (Escherichia coli [4]): 0.8 mg/L (≈ 1.66 µM)
MIC50 (Escherichia coli [5]): 0.5 mg/L (≈ 1.04 µM)
MIC90 (Escherichia coli [5]): 1.6 mg/L (≈ 3.33 µM)
MBC (Escherichia coli [6]): 0.4 mg/L (≈ 0.832 µM)
MBC (Escherichia coli [7]): 2 mg/L (≈ 4.16 µM)
MIC50 (Escherichia coli [8]): 1 mg/L (≈ 2.08 µM)
MIC90 (Escherichia coli [8]): 3.1 mg/L (≈ 6.45 µM)
MIC50 (Escherichia coli [9]): 0.5 mg/L (≈ 1.04 µM)
MIC90 (Escherichia coli [9]): 1.8 mg/L (≈ 3.75 µM)
MBC (Escherichia coli [10]): 4 mg/L (≈ 8.32 µM)
MIC50 (Escherichia coli [11]): 1 mg/L (≈ 2.08 µM)
MIC90 (Escherichia coli [11]): 1.7 mg/L (≈ 3.54 µM)
MIC50 (Escherichia coli [12]): 1 mg/L (≈ 2.08 µM)
MIC90 (Escherichia coli [12]): 3.5 mg/L (≈ 7.28 µM)
MIC50 (Escherichia coli [13]): 0.2 mg/L (≈ 0.416 µM)
MIC90 (Escherichia coli [13]): 3.3 mg/L (≈ 6.87 µM)
MIC50 (Escherichia coli [14]): 4 mg/L (≈ 8.32 µM)
MIC90 (Escherichia coli [14]): 6.8 mg/L (≈ 14.1 µM)
MBC (Escherichia coli [15]): 2 mg/L (≈ 4.16 µM)
MBC (Escherichia coli [16]): 2 mg/L (≈ 4.16 µM)
MBC (Escherichia coli [17]): 8 mg/L (≈ 16.6 µM)
MIC50 (Escherichia coli [18]): 0.5 mg/L (≈ 1.04 µM)
MIC90 (Escherichia coli [18]): 1.7 mg/L (≈ 3.54 µM)
MBC (Escherichia coli [19]): 2 mg/L (≈ 4.16 µM)
MBC (Escherichia coli [20]): 4 mg/L (≈ 8.32 µM)
MBC (Escherichia coli [21]): 2 mg/L (≈ 4.16 µM)
MBC (Escherichia coli [22]): 4 mg/L (≈ 8.32 µM)
MIC50 (Escherichia coli [23]): 1 mg/L (≈ 2.08 µM)
MIC90 (Escherichia coli [23]): 1.7 mg/L (≈ 3.54 µM)
MBC (Escherichia coli [24]): 2 mg/L (≈ 4.16 µM)
MBC (Escherichia coli [25]): 4 mg/L (≈ 8.32 µM)
MIC50 (Escherichia coli [26]): 2 mg/L (≈ 4.16 µM)
MIC90 (Escherichia coli [26]): 3.4 mg/L (≈ 7.07 µM)
MIC50 (Escherichia coli [27]): 0.5 mg/L (≈ 1.04 µM)
MIC90 (Escherichia coli [27]): 1.7 mg/L (≈ 3.54 µM)
MBC (Escherichia coli [28]): 2 mg/L (≈ 4.16 µM)
MBC (Escherichia coli [29]): 4 mg/L (≈ 8.32 µM)
MIC50 (Escherichia coli [30]): 2 mg/L (≈ 4.16 µM)
MIC90 (Escherichia coli [30]): 3.1 mg/L (≈ 6.45 µM)
MIC50 (Escherichia coli [31]): 0.5 mg/L (≈ 1.04 µM)
MIC90 (Escherichia coli [31]): 3.8 mg/L (≈ 7.91 µM)
MIC50 (Escherichia coli [32]): 1 mg/L (≈ 2.08 µM)
MIC90 (Escherichia coli [32]): 1.7 mg/L (≈ 3.54 µM)
IC50 [33]: 2 µM
MIC50 (Escherichia coli [34]): 1 mg/L (≈ 2.08 µM)
MIC90 (Escherichia coli [34]): 1.7 mg/L (≈ 3.54 µM)
MBC (Escherichia coli [35]): 0.2 mg/L (≈ 0.416 µM)
